Results reported in ChEMBL document CHEMBL5696442, “Discovery of type II inhibitors of TGFβ-activated kinase 1 (TAK1) and mitogen-activated protein kinase kinase kinase kinase 2 (MAP4K2)” (J Med Chem, 2015).

What was measured:
[1] = molecular target: Tyrosine-protein kinase CSK (Homo sapiens, UniProt P41240); assay: Inhibition of CSK ACT labeling site harbouring VSDFGLTKEASSTQDTGKLPVK in human Huh-7 cell lysate at 1 uM by KiNativ Profiling analysis relative to control; format: subcellular
[2] = molecular target: T1, Tyrosine-protein kinase ABL1 (Homo sapiens, UniProt P00519); assay: Inhibition of ABL ACT labeling site in human Huh-7 cell lysate at 1 uM by KiNativ Profiling analysis relative to control; format: subcellular
[3] = molecular target: T1, Tyrosine-protein kinase ABL1; assay: Inhibition of ABL Lys1 labeling site in human Huh-7 cell lysate at 1 uM by KiNativ Profiling analysis relative to control; format: subcellular
MEF = assay: Inhibition of TGF-beta induced p38 MAPK phosphorylation level in wild type mouse MEF cells incubated for 1 hr followed by TGF-beta stimulation by Western blot analysis; format: functional, cell-based; settings: dose <= 500.0 nM
[4] = molecular target: T2, Mitogen-activated protein kinase 10 (Homo sapiens, UniProt P53779); assay: Inhibition of JNK3 Lys2 labeling site in human A-375 cells at 0.5 uM by KiNativ Profiling analysis relative to control; format: cell-based
[5] = molecular target: 5'-AMP-activated protein kinase catalytic subunit alpha-2 (Homo sapiens) (UniProt P54646); assay: Inhibition of AMPKa2 Lys1 labeling site in human A-375 cells at 0.05 uM by KiNativ Profiling analysis relative to control; format: cell-based
[6] = molecular target: T3, Aurora kinase C (Homo sapiens) (UniProt Q9UQB9); assay: Inhibition of AurC ATP Loop labeling site in human A-375 cells at 0.05 uM by KiNativ Profiling analysis relative to control; format: cell-based
T3 sequence (whole entry): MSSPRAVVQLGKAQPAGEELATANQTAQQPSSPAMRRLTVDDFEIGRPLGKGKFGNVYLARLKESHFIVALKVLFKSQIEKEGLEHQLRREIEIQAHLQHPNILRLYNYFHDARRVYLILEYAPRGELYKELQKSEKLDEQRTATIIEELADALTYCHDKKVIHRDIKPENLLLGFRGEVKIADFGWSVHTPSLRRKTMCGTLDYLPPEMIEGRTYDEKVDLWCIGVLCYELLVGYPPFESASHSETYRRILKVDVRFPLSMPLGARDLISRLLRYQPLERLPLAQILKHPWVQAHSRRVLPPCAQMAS

[7] = molecular target: T4, Interleukin-1 receptor-associated kinase 4 (Homo sapiens) (UniProt Q9NWZ3); assay: Inhibition of IRAK4 Lys2 labeling site in human A-375 cells at 5 uM by KiNativ Profiling analysis relative to control; format: cell-based
T4 sequence (whole entry): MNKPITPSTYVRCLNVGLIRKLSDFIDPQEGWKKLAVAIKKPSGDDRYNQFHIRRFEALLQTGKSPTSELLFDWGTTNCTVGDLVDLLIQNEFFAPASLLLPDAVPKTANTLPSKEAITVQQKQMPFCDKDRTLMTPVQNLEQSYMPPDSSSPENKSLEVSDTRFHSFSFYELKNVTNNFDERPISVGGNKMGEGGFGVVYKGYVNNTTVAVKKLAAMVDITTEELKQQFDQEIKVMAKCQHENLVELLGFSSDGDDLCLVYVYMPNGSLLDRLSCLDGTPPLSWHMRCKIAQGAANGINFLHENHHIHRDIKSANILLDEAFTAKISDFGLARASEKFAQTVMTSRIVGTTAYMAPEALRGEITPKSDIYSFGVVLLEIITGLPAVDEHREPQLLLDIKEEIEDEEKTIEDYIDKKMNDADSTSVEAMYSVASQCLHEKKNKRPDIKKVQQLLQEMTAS
Summary of the method: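 Live A375 melanoma cells were treated with compound at 5 or 0.5 μM, then lysed. Lysates were labeled with a lysine-reactive ATP or ADP-biotin probe. Read-out was the compound's protection of kinase labeling sites from probe labeling (KiNativ).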

[8] = molecular target: T5, Tyrosine-protein kinase Fer (Homo sapiens, UniProt P16591); assay: Inhibition of FER Lys1 labeling site in human A-375 cells at 5 uM by KiNativ Profiling analysis relative to control; format: cell-based
[9] = molecular target: Serine/threonine-protein kinase 10 (Homo sapiens) (UniProt O94804); assay: Inhibition of LOK Lys1 labeling site in human A-375 cells at 0.5 uM by KiNativ Profiling analysis relative to control; format: cell-based
[10] = molecular target: Mitogen-activated protein kinase 14 (Homo sapiens, UniProt Q16539); assay: Inhibition of p38 alpha Lys2 labeling site in human A-375 cells at 0.05 uM by KiNativ Profiling analysis relative to control; format: cell-based
[11] = molecular target: Cyclin-dependent kinase 1 (Homo sapiens) (UniProt P06493); assay: Inhibition of CDC2 Lys2 labeling site harbouring VLHRDLKPQNLLIDDKGTIK in human A-375 cells at 5 uM by KiNativ Profiling analysis relative to control; format: cell-based
Summary of the method: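 Live A375 melanoma cells were treated with compound at 5 or 0.5 μM. The cells were then lysed, and the lysates were labeled with a lysine-reactive ATP or ADP-biotin acyl probe (KiNativ). Inhibition is the compound's protection of each kinase labeling-site peptide from probe labeling, relative to untreated control.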

[12] = molecular target: DNA-PK/Ku70/Ku85 (Homo sapiens) (UniProt P78527+P12956+P13010); assay: Inhibition of DNAPK ATP labeling site harbouring EHPFLVKGGEDLR in human A-375 cells at 0.05 uM by KiNativ Profiling analysis relative to control; format: cell-based
[13] = molecular target: T2, Mitogen-activated protein kinase 10; assay: Inhibition of JNK3 (unknown origin) Lys2 labeling site by KiNativ Profiling analysis
[14] = molecular target: Dual specificity mitogen-activated protein kinase kinase 2 (Homo sapiens) (UniProt P36507); assay: Inhibition of MAP2K2 Lys1 labeling site in human A-375 cells at 0.5 uM by KiNativ Profiling analysis relative to control; format: cell-based
Ephrin type-A receptor 2 = Ephrin type-A receptor 2 (Homo sapiens, UniProt P29317); assay: Inhibition of EphA2 ACT labeling site in human Huh-7 cells at 1 uM by KiNativ Profiling analysis relative to control; format: cell-based
[15] = molecular target: T5, Tyrosine-protein kinase Fer; assay: Inhibition of FER ACT labeling site in human A-375 cells at 0.05 uM by KiNativ Profiling analysis relative to control; format: cell-based
[16] = molecular target: T6, Phosphatidylinositol 5-phosphate 4-kinase type-2 alpha (Homo sapiens) (UniProt P48426); assay: Inhibition of PIP4K2A ATP labeling site in human A-375 cells at 5 uM by KiNativ Profiling analysis relative to control; format: cell-based
T6 sequence (whole entry): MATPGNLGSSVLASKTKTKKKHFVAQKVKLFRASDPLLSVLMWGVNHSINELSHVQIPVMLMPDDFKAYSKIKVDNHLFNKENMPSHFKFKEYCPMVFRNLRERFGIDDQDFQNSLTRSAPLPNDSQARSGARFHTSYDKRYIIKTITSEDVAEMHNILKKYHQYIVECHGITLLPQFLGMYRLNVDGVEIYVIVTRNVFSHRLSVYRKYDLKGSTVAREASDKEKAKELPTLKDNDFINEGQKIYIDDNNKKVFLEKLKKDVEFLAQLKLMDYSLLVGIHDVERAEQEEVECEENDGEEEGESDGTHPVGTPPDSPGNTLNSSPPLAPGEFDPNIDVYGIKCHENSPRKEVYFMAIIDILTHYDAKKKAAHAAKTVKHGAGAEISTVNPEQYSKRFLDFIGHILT

T5 sequence (P16591 whole entry, looked up): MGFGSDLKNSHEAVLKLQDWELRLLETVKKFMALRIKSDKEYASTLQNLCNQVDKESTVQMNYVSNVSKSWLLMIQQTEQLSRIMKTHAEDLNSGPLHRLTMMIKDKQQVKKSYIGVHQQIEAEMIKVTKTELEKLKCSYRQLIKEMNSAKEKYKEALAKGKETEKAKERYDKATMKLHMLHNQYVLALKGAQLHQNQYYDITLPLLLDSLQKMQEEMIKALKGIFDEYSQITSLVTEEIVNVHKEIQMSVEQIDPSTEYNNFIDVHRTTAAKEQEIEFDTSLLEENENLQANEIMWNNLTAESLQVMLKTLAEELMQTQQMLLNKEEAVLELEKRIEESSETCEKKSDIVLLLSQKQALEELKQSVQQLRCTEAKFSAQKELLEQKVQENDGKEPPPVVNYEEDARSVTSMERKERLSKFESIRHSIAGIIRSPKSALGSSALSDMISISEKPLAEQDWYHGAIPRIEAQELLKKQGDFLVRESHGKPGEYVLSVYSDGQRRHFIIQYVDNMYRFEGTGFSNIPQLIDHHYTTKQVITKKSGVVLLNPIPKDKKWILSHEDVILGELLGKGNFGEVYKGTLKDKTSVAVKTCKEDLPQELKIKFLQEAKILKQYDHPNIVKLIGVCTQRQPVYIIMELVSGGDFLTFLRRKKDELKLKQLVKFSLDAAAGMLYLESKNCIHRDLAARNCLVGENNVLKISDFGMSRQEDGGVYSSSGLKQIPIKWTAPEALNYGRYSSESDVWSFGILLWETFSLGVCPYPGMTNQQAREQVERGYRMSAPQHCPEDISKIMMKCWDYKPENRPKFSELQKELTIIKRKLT
T1 sequence (P00519 whole entry): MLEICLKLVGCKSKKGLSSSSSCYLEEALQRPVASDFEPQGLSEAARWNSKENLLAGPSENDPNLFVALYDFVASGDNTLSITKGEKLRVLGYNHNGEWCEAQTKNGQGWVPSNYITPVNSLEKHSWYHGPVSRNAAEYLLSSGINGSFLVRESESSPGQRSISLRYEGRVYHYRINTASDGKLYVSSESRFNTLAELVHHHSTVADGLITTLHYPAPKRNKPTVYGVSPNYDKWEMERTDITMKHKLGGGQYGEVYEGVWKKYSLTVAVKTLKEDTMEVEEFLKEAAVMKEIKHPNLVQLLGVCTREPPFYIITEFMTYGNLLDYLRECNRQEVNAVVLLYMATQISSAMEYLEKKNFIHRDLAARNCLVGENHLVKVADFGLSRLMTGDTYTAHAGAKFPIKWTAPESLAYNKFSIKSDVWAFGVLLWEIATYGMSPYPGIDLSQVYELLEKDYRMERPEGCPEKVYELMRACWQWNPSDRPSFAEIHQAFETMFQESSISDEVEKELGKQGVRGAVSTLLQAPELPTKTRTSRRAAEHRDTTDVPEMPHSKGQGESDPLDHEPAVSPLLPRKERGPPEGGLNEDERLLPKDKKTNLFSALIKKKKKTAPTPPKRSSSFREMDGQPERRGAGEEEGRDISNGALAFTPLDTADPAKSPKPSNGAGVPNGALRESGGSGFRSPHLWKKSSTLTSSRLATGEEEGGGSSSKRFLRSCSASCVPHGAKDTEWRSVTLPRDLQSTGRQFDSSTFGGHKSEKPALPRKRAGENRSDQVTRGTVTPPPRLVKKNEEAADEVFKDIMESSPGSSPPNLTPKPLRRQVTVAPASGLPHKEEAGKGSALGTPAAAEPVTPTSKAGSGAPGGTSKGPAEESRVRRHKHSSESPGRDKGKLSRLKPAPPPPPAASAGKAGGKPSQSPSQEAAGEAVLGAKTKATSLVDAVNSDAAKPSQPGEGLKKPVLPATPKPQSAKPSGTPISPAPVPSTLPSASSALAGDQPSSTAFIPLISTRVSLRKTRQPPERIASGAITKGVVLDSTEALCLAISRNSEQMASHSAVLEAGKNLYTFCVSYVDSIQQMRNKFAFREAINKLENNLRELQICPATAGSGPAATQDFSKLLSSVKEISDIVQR
T2 sequence (P53779 whole entry): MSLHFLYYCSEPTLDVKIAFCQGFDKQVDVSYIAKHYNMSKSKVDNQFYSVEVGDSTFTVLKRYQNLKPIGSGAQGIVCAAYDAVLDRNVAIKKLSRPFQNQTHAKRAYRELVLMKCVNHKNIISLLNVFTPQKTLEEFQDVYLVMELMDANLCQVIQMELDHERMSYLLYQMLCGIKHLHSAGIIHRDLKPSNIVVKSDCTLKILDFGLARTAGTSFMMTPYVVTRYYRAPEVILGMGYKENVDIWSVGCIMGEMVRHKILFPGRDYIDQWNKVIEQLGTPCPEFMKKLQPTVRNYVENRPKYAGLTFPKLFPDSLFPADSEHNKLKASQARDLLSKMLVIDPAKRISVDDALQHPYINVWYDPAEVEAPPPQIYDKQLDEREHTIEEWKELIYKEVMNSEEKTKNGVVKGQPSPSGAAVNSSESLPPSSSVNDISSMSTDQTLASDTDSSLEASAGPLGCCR
Mitogen-activated protein kinase 14, sequence (Q16539 whole entry): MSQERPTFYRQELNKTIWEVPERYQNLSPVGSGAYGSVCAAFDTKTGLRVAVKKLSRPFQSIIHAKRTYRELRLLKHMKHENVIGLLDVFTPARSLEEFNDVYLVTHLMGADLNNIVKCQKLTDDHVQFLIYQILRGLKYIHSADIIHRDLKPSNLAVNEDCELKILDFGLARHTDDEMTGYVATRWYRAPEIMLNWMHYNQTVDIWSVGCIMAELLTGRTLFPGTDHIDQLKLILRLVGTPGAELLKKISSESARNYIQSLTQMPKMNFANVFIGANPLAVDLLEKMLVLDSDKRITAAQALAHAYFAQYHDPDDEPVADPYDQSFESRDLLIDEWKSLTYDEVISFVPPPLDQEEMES
Ephrin type-A receptor 2, sequence (P29317 whole entry): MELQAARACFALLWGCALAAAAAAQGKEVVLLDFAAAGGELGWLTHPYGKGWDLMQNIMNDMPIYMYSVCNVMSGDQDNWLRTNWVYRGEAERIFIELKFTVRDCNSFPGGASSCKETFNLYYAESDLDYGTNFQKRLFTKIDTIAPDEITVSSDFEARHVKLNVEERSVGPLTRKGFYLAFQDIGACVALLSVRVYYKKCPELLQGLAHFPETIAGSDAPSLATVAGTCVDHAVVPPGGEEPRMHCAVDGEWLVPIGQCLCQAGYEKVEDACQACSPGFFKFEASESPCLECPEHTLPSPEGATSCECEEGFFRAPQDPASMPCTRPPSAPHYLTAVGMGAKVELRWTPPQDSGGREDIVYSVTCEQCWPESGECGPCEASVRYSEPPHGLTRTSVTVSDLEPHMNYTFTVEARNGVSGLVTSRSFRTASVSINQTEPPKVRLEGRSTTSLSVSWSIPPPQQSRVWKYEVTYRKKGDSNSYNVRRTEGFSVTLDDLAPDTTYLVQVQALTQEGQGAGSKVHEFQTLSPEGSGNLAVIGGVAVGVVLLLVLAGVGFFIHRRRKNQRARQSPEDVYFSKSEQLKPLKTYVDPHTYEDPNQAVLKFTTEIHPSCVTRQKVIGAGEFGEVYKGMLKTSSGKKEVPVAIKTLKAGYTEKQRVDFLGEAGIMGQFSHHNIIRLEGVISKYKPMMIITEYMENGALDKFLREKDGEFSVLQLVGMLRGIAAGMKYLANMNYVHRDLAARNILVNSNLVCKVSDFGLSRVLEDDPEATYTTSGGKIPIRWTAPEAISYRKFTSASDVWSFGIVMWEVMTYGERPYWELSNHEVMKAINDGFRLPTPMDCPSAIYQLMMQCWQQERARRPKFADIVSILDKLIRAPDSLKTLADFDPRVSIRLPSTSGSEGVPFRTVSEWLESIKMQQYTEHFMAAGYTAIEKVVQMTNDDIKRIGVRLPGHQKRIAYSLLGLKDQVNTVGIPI
5'-AMP-activated protein kinase catalytic subunit alpha-2 (Homo sapiens), sequence (P54646 whole entry, looked up): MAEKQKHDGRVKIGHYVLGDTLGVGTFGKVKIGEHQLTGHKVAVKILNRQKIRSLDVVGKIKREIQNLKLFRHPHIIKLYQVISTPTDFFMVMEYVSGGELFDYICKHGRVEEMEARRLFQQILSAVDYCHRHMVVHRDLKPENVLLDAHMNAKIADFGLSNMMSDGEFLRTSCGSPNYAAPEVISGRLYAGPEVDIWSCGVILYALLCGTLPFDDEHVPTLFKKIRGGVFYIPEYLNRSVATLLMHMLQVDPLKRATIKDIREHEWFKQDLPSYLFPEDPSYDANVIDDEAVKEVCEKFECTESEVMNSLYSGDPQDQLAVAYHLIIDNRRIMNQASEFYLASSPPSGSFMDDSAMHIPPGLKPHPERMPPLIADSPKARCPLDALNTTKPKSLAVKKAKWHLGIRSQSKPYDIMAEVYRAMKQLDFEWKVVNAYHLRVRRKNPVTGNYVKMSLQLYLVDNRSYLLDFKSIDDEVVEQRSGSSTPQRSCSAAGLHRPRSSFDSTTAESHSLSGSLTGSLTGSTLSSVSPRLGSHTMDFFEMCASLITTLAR
Dual specificity mitogen-activated protein kinase kinase 2 (Homo sapiens), sequence (P36507 whole entry): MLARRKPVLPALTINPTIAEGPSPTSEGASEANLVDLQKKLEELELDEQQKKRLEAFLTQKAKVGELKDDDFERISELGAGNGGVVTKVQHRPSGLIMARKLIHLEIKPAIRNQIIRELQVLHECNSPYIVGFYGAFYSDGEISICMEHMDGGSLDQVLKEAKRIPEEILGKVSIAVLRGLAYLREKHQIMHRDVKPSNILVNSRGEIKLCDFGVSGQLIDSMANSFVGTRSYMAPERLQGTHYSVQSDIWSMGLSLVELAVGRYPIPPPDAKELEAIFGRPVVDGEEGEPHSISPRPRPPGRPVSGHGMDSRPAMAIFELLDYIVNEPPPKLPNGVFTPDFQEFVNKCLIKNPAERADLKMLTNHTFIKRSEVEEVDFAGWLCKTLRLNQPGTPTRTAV
Cyclin-dependent kinase 1 (Homo sapiens), sequence (P06493 whole entry, looked up): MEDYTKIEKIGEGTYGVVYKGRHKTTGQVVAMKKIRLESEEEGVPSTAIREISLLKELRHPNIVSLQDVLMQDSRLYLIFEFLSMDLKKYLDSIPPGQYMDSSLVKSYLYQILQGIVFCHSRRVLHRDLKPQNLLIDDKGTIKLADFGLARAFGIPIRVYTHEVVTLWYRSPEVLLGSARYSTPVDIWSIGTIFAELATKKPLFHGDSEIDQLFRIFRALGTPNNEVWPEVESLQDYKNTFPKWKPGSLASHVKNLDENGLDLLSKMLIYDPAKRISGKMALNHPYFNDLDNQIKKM

| SMILES | inhibition [1] | inhibition [2] | inhibition [3] | inhibition (MEF) | inhibition [4] | inhibition [5] | inhibition [6] | inhibition [7] | inhibition [8] | inhibition [9] | inhibition [10] | inhibition [11] | inhibition [12] | IC50 [13] | inhibition [14] | inhibition (Ephrin type-A receptor 2) | inhibition [15] | inhibition [16] |
| --- | --- | --- | --- | --- | --- | --- | --- | --- | --- | --- | --- | --- | --- | --- | --- | --- | --- | --- |
| CNc1cc(Oc2cc(C(=O)Nc3cc(-n4cnc(C)c4)cc(C(F)(F)F)c3)ccc2C)ncn1 | 0.3% | 59.7% | 51.8% | Dose-Dependent Effect |  |  |  |  |  |  |  |  |  |  |  |  |  |  |
| CCN1CCN(Cc2ccc(NC(=O)c3ccc(C)c(Oc4ccnc5[nH]ccc45)c3)cc2C(F)(F)F)CC1 |  |  |  |  | 73.7% | 13.4% | 32.5% | -0.2% | 98.1% | 71.7% | 4.2% | 34.7% | -9.3% | > 10 µM | -3.5% | 16.1% | 62% | 0.9% |
| CCN1CCN(Cc2ccc(NC(=O)c3ccc(C)c(/C=C/c4cnc5[nH]ccc5c4OC)c3)cc2C(F)(F)F)CC1 |  |  |  |  | 40.6% | 7.4% | 14.1% | 34.1% | 80.3% | 60.7% | 59.4% | -3.1% | 9.9% | > 10 µM | 4.4% |  | -9.9% | 4.7% |
| CNc1cc(Oc2cc(C(=O)Nc3cc(N4CCN(C)CC4)cc(C(F)(F)F)c3)ccc2C)ncn1 | 7.9% | 49.4% | 48.4% | Dose-Dependent Effect |  |  |  |  |  |  |  |  |  |  |  | 69.2% |  |  |
